Many of the other results were omitted from the sample, so hits are more common in it than they were.
CHOP inh: CHOP inhibition in unfolded protein response | CHO-K1 CHOP-promoter luciferase, tunicamycin-induced, 15-18 h | inhibition, % at 10 µM | 220,000 compounds, 3.8% hits | AID 2732;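 active = compounds that reduced the stress-induced luciferase reporter signal by more than about 70% of percent inhibition, limit read from the data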;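 note: 0% = tunicamycin plus vehicle and 100% = wells without tunicamycin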
TLR4 MyD88 comp: inhibitors of human TLR4-MyD88 binding; inhibition, % at 8.4 µM; HeLa CL3-4 TLR4/MyD88 BLA complementation, FRET ratio; 200,000 compounds, 0.18% hits; O00206+Q99836; in the data active = inhibition above about 25%;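 note: 0% = vehicle and 100% = reference inhibitor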
NOD2 RIPK2 PPI: blocks binding of human NOD2 to RIPK2. O43353. CHO BLA complementation NOD2-RIPK2, CCF4 ratio. inhibition, % at 4.98 µM. 360,000 compounds, 0.38% hits; in the data active = inhibition above about 21%;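 note: 0% = vehicle only and 100% = reference blocker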
Target sequence (O43353 whole entry, looked up): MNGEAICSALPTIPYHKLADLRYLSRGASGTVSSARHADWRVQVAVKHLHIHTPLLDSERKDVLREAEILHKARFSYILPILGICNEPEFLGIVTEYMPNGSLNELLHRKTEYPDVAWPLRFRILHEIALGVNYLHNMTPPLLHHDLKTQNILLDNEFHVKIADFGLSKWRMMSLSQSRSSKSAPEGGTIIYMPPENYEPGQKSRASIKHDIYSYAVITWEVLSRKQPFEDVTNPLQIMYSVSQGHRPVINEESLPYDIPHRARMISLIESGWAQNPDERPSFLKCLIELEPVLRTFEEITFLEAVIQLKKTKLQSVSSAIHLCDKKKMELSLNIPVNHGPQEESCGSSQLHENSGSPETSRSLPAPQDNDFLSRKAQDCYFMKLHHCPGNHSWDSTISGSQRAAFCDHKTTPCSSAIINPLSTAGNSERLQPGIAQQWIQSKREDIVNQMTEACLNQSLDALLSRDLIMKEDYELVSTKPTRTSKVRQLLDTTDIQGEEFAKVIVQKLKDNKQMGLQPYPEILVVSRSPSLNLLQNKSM
TLR9-MyD88 inh: inhibitors of human TLR9-MyD88 binding; Q9NR96+Q99836; CHO BLA complementation TLR9-MyD88, CCF4 FRET ratio; inhibition, % at 4.98 µM; 340,000 compounds, 0.21% hits;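 active = inhibition above the mean over all tested compounds plus 3 SD, cut at about 21% in these data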;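 note: 0% = DMSO only wells and 100% = clavulanate BLA inhibitor control wells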
XBP1 UPR activ: activators of adaptive arm of unfolded protein response (XBP1). CHO-XBP1 luciferase reporter, IRE1-XBP1 UPR activation, luminescence; percent of tunicamycin response, DMSO as zero. activation, % at 20 µM. 330,000 compounds, 0.33% hits;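 active = versus positive control, 20 µM dose yields 30% or more activation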;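 note: 100% = tunicamycin at 10 µg/mL and 0% = DMSO only wells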
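Material – CHO cell line with stable XBP1 luciferase reporter · Buffer or medium – F12 plus 10% FBS · Compound – single point, 20 µM final compound, 1% DMSO · Schedule – 16-18 h cell attachment at 37 °C, then 6 h compound exposure · Signal – Steady-Glo luminescence read · Benchmarks – high control tunicamycin 10 µg/mL final, low control DMSO vehicle only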
CHOP UPR activ: activators of apoptotic arm of unfolded protein response (CHOP); CHO-CHOP luciferase reporter, UPR activation, luminescence; percent of tunicamycin response over DMSO baseline; 330,000 compounds, 0.34% hits; activation, % at 10 µM;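 active = at 10 µM dose, activation of 40% or more, normalized to positive control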;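 note: 100% = tunicamycin at 10 µg/mL and 0% = DMSO alone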
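Test system: CHO-CHOP cells, stable luciferase reporter of PERK-eIF2a-CHOP signalling | Quantity: 500 CHO-CHOP cells per well | Buffer or medium: F12 plus 10% serum | Compound dosing: 10 µM single point, 0.5% DMSO | Schedule: 6 h compound treatment, 37 °C | Signal: Luciferase luminescence | Control set: Tunicamycin high control, DMSO low control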
Active calls of the source: *; · = no result shown; ! = not active in a repeat.

SMILES	CHOP inh	TLR4 MyD88 comp	NOD2 RIPK2 PPI	TLR9-MyD88 inh	XBP1 UPR activ	CHOP UPR activ
COc1cc(C)ccc1OCCOCCOc1c(C)cc(C)cc1Br	84*	-2	-12	-13	-1	-1
O=C(O)Cc1cn(Cc2cccc(Cl)c2)c2ccccc12	4	1	4	-9	2	-1
Cc1ccc(N=CC2=C(O)CC(c3ccco3)CC2=O)cc1 (centres undefined)	42	-1	-6	6	3	2
CC1(C(=O)NCC2CCCO2)Oc2cccnc2NC1=O (centres undefined)	2	3	-7	4	0	1
Nc1ccn([C@@H]2O[C@H](CNCc3ccc(N4CCNCC4)cc3)[C@@H](O)[C@H]2O)c(=O)n1	·	·	-4	-1	·	·
CCn1c2ccccc2c2nc3ccccc3nc21	42	2	6	-9	10	2
CC(C)CSc1nc2c(c(=O)[nH]c(=O)n2C)n1CC(O)COc1cccc2ccccc12 (centres undefined)	80*	-10	3	-3	·	·
CN(C)CC(CCC(CN(C)C)C(=O)c1ccccc1)C(=O)c1ccccc1 (centres undefined)	106*	·	60*	14	·	·
Cc1ccc(S(=O)(=O)CC(=O)Nc2nc(-c3ccccc3)cs2)cc1	90*	-17	7	-1	-5	1
O=C(OCc1cnc(Cl)s1)c1ccccc1Cl	14	-15	5	-2	3	2
O=C(NCCOC(=O)c1c(F)cccc1Cl)c1c(F)cccc1Cl	·	·	0	1	·	·
Cc1nn(C(=O)c2ccco2)c(C)c1Sc1ccc(Cl)cc1	73*	6	-13	-4	-2	4
CCOc1ccc2nc(NC(=O)c3cccc(-c4cc5ccccc5oc4=O)c3)sc2c1	92*	-11	-8	-11	·	·
COC(=O)c1ccc(/C=C2/SC(=S)N(CCCC(=O)Nc3ccccn3)C2=O)cc1	77*	5	-3	-4	-5	-7
O=C(Nc1ccc2c(c1)CCC2)C1CCN(c2c3c(nc4ncnn24)CCC3)CC1	·	-13	-5	-6	-1	-1
Cc1nc(N2CCC(C)CC2)c2c(C)c(C(=O)Nc3ccc(C)c(F)c3)sc2n1	71*	-4	-9	7	-2	-2
COc1ccc(C(CCN2CCOCC2)c2c(O)cc(OC)cc2OC)cc1 (centres undefined)	10	·	-6	-5	3	-2
CCOc1ccc(S(=O)(=O)NC(C)C(=O)NCc2cccnc2)cc1 (centres undefined)	·	·	5	7	-6	2
COc1cccc(/C=N/Nc2snc(SC)c2C#N)c1O	-1	-6	14	-2	1	10
O=C(N/N=C/c1ccc(Cl)cc1Cl)c1n[nH]c2c1CCCC2	14	-1	-3	-1	5	8
CC1(C(=O)NCc2ccccc2)CSCC(=O)N1CCc1c[nH]c2ccccc12 (centres undefined)	·	·	-3	·	·	·
CCOc1nc(C)ccc1-c1noc(-c2ccccc2OC)n1	72*	-11	-6	-7	4	1
O=C(O)/C=C/C(=O)N1CCN(c2cccc(Cl)c2)CC1	3	-1	-5	0	1	-2
Cc1cccnc1NC(=O)c1c(O)c2cccc3c2n(c1=O)CCC3	80*	15	-8	-11	1	-1
COc1ccc(-c2onc(C)c2-c2ccc(C(=O)OC(C)C)o2)c(O)c1	82*	-2	-5	-1	-2	-1
SMILES	CHOP inh	TLR4 MyD88 comp	NOD2 RIPK2 PPI	TLR9-MyD88 inh	XBP1 UPR activ	CHOP UPR activ
COc1ccc(/C=C2\SC(=O)N(CC(=O)NNC(=O)c3ccccc3O)C2=O)cc1OC	25	-13	2	7	-3	-2
COC(=O)c1c(C)[nH]c(C(=O)/C=C/c2ccccc2)c1C	76*	-8	5	1	-2	4
O=C1NC(=O)/C(=C\c2ccc(OCc3cccc([N+](=O)[O-])c3)cc2)N1	76*	0	-3	1	6	4
O=C(c1ccccc1F)N1CCCC(N2CCN(Cc3ccc4c(c3)OCO4)CC2)C1 (centres undefined)	·	·	-3	9	·	·
Cc1ccccc1NC(=O)c1ccc([N+](=O)[O-])o1	66	15	-6	1	0	2
CCOc1ccc(NS(=O)(=O)c2ccc(NC(=S)NC(=O)CC(C)C)cc2)cc1	92*	7	-2	-2	1	-2
Cc1ccc(NC(=O)C(C)OC(=O)/C=C/c2ccccc2)cc1 (centres undefined)	·	·	9	2	-4	-2
CC1C(c2ccccc2)N(C)C(c2ccccc2)CC1(O)c1ccc(F)cc1 (centres undefined)	85*	0	-7	-4	·	·
CCCc1nnc(NC(=O)CCC(=O)N2CCCCCC2)s1	0	4	-7	2	-1	1
O=C1N/C(=N/N=C/c2ccccc2O)SC1Cc1ccc(F)cc1 (centres undefined)	90*	·	-3	4	0	0
O=C(CSc1nnc(Cc2csc(Nc3cccc(Cl)c3)n2)o1)N1CCc2ccccc21	89*	-8	-5	-5	-1	-2
COc1ccc2c(CC(=O)NC3CCCc4ccccc43)coc2c1 (centres undefined)	10	-3	7	10	-2	-1
Cc1ccc(CNC(=O)CN2CCN(c3ccc(F)cc3)CC2)cc1	·	·	-3	-8	-2	0
COc1ccc(NC(=O)Cn2cnc3c(cnn3-c3ccc(C)c(C)c3)c2=O)c(OC)c1	82*	-14	-2	-8	-1	1
O=C(Cc1c(Cl)cccc1Cl)N/N=C/c1cccnc1	·	·	-3	-4	-1	0
NC(=O)c1nc(-c2cccs2)nc2c1[nH]c(=O)n2-c1ccc(F)cc1	76*	-8	-5	-3	2	-1
O=C(O)c1ccc(Nc2nc3c(s2)CCCC3)cc1	91*	-5	1	1	-7	-9
CCN(CC(=O)Nc1c(F)cccc1F)C(=O)CSCc1ccc(C)cc1	·	·	3	-7	·	·
CCCCCCCCC(=O)N/N=C/c1cccc(Br)c1	87*	-5	-6	-7	0	-2
Cc1ncc(N=Nc2ccccc2Cl)c(-c2ccccc2)n1	-16	-11	5	7	-2	1
CCc1ccc(Nc2nc(N)nc(CSc3nnnn3-c3ccccc3)n2)cc1	88*	2	5	7	-1	1
COc1cc(C(=O)CCN2CCC(c3ccccc3)C2)cc(OC)c1OC (centres undefined)	-5	-6	-2	0	-2	2
